Calls of active or inactive are those of the source. The rule behind the calls is not given here.
How the values were obtained:
[1] = molecular target: T1, Tyrosine-protein phosphatase non-receptor type 1 (Homo sapiens, UniProt P18031); test: Inhibition of PTP1B (unknown origin) using pNPP as substrate preincubated for 10 mins followed by substrate addition measured after 30 mins
T1 sequence (P18031 whole entry): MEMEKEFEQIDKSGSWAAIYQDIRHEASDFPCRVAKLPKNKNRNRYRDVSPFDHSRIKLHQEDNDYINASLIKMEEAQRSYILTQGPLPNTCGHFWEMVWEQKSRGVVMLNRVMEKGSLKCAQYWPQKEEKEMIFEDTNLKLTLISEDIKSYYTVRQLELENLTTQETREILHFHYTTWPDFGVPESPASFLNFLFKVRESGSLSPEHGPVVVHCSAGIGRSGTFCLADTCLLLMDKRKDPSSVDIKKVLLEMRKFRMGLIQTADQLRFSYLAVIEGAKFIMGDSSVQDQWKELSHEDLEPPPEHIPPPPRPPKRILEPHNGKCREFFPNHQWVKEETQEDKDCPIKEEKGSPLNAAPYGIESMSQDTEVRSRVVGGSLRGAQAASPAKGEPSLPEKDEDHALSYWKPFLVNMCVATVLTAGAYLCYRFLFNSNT
How it was run: (§1)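 Enzyme (0.5 μg/mL stock) in 50 mM citrate pH 6.0, 0.1 M NaCl, 1 mM DTT, 1 mM EDTA; sample added in CH3OH, preincubated 10 min at 37 °C. pNPP (4.0 mM stock) started reaction, 30 min at 37 °C, stopped with 10 M NaOH; p-nitrophenol read at 405 nm. Inhibition (%) = [1 − (sample − blank)/(control − blank)] × 100; oleanolic acid positive control.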

[2] = molecular target: T2, Tyrosine-protein phosphatase non-receptor type 1 (Homo sapiens) (UniProt P18031); test: Inhibition of PTP1B (unknown origin) at 15.2 to 16 uM using pNPP as substrate preincubated for 10 mins followed by substrate addition measured after 30 mins; how it was run: as §1
T2 sequence (whole entry): T1 sequence (P18031 whole entry)

Huh-7 = test: Cytotoxicity against human HuH7 cells assessed as decrease in cell viability after 72 hrs by WST1 assay; format: functional, cell-based
How it was run: (§2)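 Seeded 1×10^4 cells per well, cultured overnight, then exposed to compound for 72 h; controls got 0.1% EtOH. Medium with WST-1 (0.5 mM WST-1, 0.02 mM 1-PMS) added, 60 min at 37 °C, absorbance 438 nm (reference 620 nm). Viability = treated absorbance/control absorbance × 100 (%).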

A549 = test: Cytotoxicity against human A549 cells assessed as decrease in cell viability after 72 hrs by WST1 assay; format: functional, cell-based; how it was run: as §2

| IC50 [1] [µM] | inhibition [2] | SMILES | Activity (Huh-7) | Activity (A549) |
| --- | --- | --- | --- | --- |
| – | inactive | CC(=O)N[C@H]1[C@H](O[C@@H]2CO[C@@H](O[C@H]3CC[C@]4(C)C5=C(CC[C@H]4C3(C)C)[C@@H]3CC[C@H]([C@H](C)CC(=O)C=C(C)C)[C@@]3(C)CC5)[C@H](O[C@@H]3O[C@H](CO[C@@H]4O[C@H](CO)[C@@H](O)[C@H](O)[C@H]4O[C@@H]4O[C@H](CO)[C@@H](O)[C@H](O)[C@H]4O)[C@@H](O)[C@H](O)[C@H]3NC(C)=O)[C@H]2O)O[C@H](CO)[C@H](O)[C@@H]1O | inactive | inactive |
| – | inactive | CC(=O)N[C@H]1[C@H](O[C@@H]2CO[C@@H](O[C@H]3CC[C@@]4(C)[C@@H](CCC5=C6[C@@H](O)C[C@H]([C@H](C)CC(=O)C=C(C)C)[C@@]6(C)CC[C@@]54O)C3(C)C)[C@H](O[C@@H]3O[C@H](CO[C@@H]4O[C@H](CO)[C@@H](O)[C@H](O)[C@H]4O[C@@H]4O[C@H](CO)[C@@H](O)[C@H](O)[C@H]4O)[C@@H](O)[C@H](O)[C@H]3NC(C)=O)[C@H]2O)O[C@H](CO)[C@H](O)[C@@H]1O | inactive | inactive |
| – | inactive | CC(=O)C[C@@H](C)[C@H]1CC[C@H]2C3=C(CC[C@]12C)[C@@]1(C)CC[C@H](O[C@@H]2OC[C@@H](O[C@@H]4O[C@H](CO)[C@H](O)[C@H](O)[C@H]4NC(C)=O)[C@H](O)[C@H]2O[C@@H]2O[C@H](CO[C@@H]4O[C@H](CO)[C@@H](O)[C@H](O)[C@H]4O[C@@H]4O[C@H](CO)[C@@H](O)[C@H](O)[C@H]4O)[C@@H](O)[C@H](O)[C@H]2NC(C)=O)C(C)(C)[C@@H]1CC3 | inactive | inactive |

The remaining lines, values behind:

| SMILES | IC50 [1] [µM] | inhibition [2] | Activity (Huh-7) | Activity (A549) |
| --- | --- | --- | --- | --- |
| CCCCCCCC(C)CCC/C(O)=C1\C(=O)C(C)N(C)C1=O (stereo not drawn) [MELOPHLIN C] | 14.6 | – | – | – |
| CC(=O)N[C@H]1[C@H](O[C@@H]2CO[C@@H](O[C@H]3CC[C@]4(C)C5=C(CC[C@H]4C3(C)C)[C@@H]3CC[C@H]([C@H](C)CC(=O)CC(C)(C)O)[C@@]3(C)CC5)[C@H](O[C@@H]3O[C@H](CO[C@@H]4O[C@H](CO)[C@@H](O)[C@H](O)[C@H]4O[C@@H]4O[C@H](CO)[C@@H](O)[C@H](O)[C@H]4O)[C@@H](O)[C@H](O)[C@H]3NC(C)=O)[C@H]2O)O[C@H](CO)[C@H](O)[C@@H]1O | – | inactive | inactive | inactive |
